Results gathered from unrelated publications.
Lines come from different studies, so protocols differ.
Target: Rho-associated protein kinase 1 (ROCK1, Homo sapiens, UniProt Q13464)

For `CNC(=O)c1cc(Oc2ccc(NC(=O)Nc3ccc(Cl)c(C(F)(F)F)c3)cc2)ccn1`, the inhibition was 8% (enzyme activity; inhibitor; 10 µM).
With `Nc1ncnc2occ(-c3ccc(NC(=O)Nc4cc(C(F)(F)F)ccc4F)cc3)c12` the remaining signal was 0.1% (cell-free assay; inhibitor; 20 µM).
The remaining activity of `Cc1ccc(C(=O)Nc2ccc(CN3CCN(C)CC3)c(C(F)(F)F)c2)cc1C#Cc1cnc2cccnn12` is reported as 79% (enzyme activity; inhibitor; 23.5 nM).
With `CCCCNc1ncc2c(-c3ccc(F)cc3)nn(C[C@H]3CC[C@H](N)CC3)c2n1` the inhibition was 54.3% (target engagement in cells; inhibitor; chemoproteomics; 20 mM).
`CCCOc1ccc(OC)c(F)c1C(=O)c1ccc(C(=O)N[C@@H]2CNC[C@H]2NC(=O)c2ccc3[nH]ncc3c2)cc1` has a remaining activity of 8% (enzyme activity; inhibitor; 10 µM).
`Cc1sc(C(=O)NC2COC2)cc1-n1cc(NC(=O)Nc2c(F)cccc2Cl)cn1` gave a remaining activity of 96.8% (enzyme activity; inhibitor; 10 µM).
With `CC(=O)N1CCC(c2ccc(C(=O)NC(=N)N)cc2C(F)(F)F)CC1` the remaining binding was 87% (cell-free assay; competition with immobilised ligand; 1 µM).
`CCCS(=O)(=O)Nc1ccc(F)c(C(=O)c2c[nH]c3ncc(-c4ccc(Cl)cc4)cc23)c1F` has an inhibition of < 10% (enzyme activity; inhibitor; 1 µM).
`O=c1nc(-c2ccccn2)sc2ccccc12` gave a remaining binding of 100% (binding; competition with immobilised ligand; 1 µM).
For `CC/C(=N\NC(=O)NCc1cccc(O)c1)c1ccc(O)c(C)c1O`, the inhibition was 65.5% (enzyme activity; inhibitor; 0.1 µM).
`O=C1NC(c2ccccn2)Sc2ccccc21` (stereo not drawn) has a remaining binding of 82% (cell-free assay; competition with immobilised ligand; 1 µM).
With `Cc1cnc(NC2CCOCC2)nc1-n1cnc(C(=O)NC(CN)c2cc(F)cc(Cl)c2)c1` (stereo not drawn) the remaining activity was 62% (enzyme activity; inhibitor; radiometric; 1 µM).
`CC(C)(O)[C@H]1CC[C@H](Nc2ccc3ncc(-c4cccc(C(F)(F)F)c4)n3n2)CC1` has a remaining activity of 94% (enzyme activity; inhibitor; 1 µM).
`COc1cc(-c2cn(C3CCc4ccccc4N(CC(F)(F)F)C3=O)nn2)ccc1-n1ccc(C)n1` (stereo not drawn) gave a remaining binding of 100% (cell-free assay; competition with immobilised ligand; 1 µM).
`CC(C)(C)c1nc2c(s1)c1nc(N)ncc1c1ccc(NS(=O)(=O)c3c(F)cccc3F)c(F)c12` has a remaining activity of 98% (enzyme activity; inhibitor; radiometric; 1 µM).
`Cc1ccc(NC(=O)c2ccc(C)c(C(F)(F)F)c2)cc1C#Cc1nn(C2CCC(O)CC2)c2ncnc(N)c12` (stereo not drawn) has a remaining signal of 126% (cell-free assay; 10 µM).
The inhibition of `Cc1ccc(Nc2nccc(N(C)c3ccc4c(C)n(C)nc4c3)n2)cc1S(N)(=O)=O` is reported as 18% (enzyme activity; inhibitor; 10 µM).
`Cc1c[nH]c2nccc(Oc3c(F)cc(Nc4cc(Cl)nc(N)n4)cc3F)c12` has a remaining binding of 0.6% (cell-free assay; competition with immobilised ligand; 0.1 µM).
`C[S+]([O-])c1ccc(-c2nc(-c3ccncc3)c(-c3ccc(F)cc3)[nH]2)cc1` (stereo not drawn) gave a remaining signal of 102% (cell-free assay; 0.5 µM).
`C=CC(=O)Nc1cc(Nc2nccc(Nc3cc(Cl)c(F)cc3C(C)(C)O)n2)c(OC)cc1N1CC[C@@H](N(C)C)C1` gave an inhibition of 0% (enzyme activity; inhibitor; 1 µM).
`N#CCCc1ccc2c(c1)-c1[nH]c3ccc([N+](=O)[O-])cc3c1CC(=O)N2` gave a remaining signal of 38.9% (cell-free assay; 0.5 µM).
For `CCS(=O)(=O)c1cc2cc(C[C@](O)(CC(C)(C)c3ccc(F)cc3C(N)=O)C(F)(F)F)[nH]c2cn1`, the remaining binding was 84% (cell-free assay; competition with immobilised ligand; 1 µM).
For `COc1cc(Cl)c(C(=O)N[C@@H](CN[C@H]2CC[C@@H](N)CC2)Cc2ccc(C#N)cc2)cc1-c1ccc(CN[C@H](C)c2ccc(C)cc2)o1`, the remaining activity was 105% (enzyme activity; inhibitor; 1 µM).
With `COc1cc2ncnc(Nc3ccc(Oc4ccccc4)cc3C)c2cc1OC` the inhibition was 1% (enzyme activity; inhibitor; 1 µM).
`CCN(CC)CCNC(=O)c1c(C)[nH]c(/C=C2\C(=O)Nc3ccc(F)cc32)c1C` has an inhibition of 6% (enzyme activity; inhibitor; 0.3 µM).
With `C[C@@H](c1cccc(C#N)c1)n1cc(Cl)cc(C(N)=O)c1=N` the remaining binding was 71% (cell-free assay; competition with immobilised ligand; 1 µM).
`Cn1cncc1C1=CN(c2ncnc3[nH]cnc23)CCS1` gave an inhibition of 88.6% (enzyme activity; inhibitor; radiometric; 2 µM).
The remaining signal of `O=C1NC(=O)c2cc(Nc3ccc(F)cc3)c(Nc3ccc(F)cc3)cc21` is reported as 96.7% (cell-free assay; 0.5 µM).
With `CN(C)C(=O)Cn1cc(-c2nc(C3(c4ccc(-c5cnc(N)nc5)cc4)CC3)no2)cn1` the remaining binding was 83% (cell-free assay; competition with immobilised ligand; 1 µM).
`CN(C)C1CCN(CC#Cc2nn(C3CCCC3)c3nc(NCc4ccccc4)ncc23)C1` (stereo not drawn) gave an inhibition of -5% (enzyme activity; inhibitor; FRET; 0.1 µM).
